Assay results taken from ChEMBL document CHEMBL1149089, “Evaluation of potent and selective small-molecule antagonists for the CXCR2 chemokine receptor” (J Med Chem, 2004).

Experiments:
[1] = target: T1, C-X-C chemokine receptor type 2 (Homo sapiens, UniProt P25025); test: Inhibition of binding of IL-8 to membranes of cloned CXC chemokine receptor 2 expressed in CHO Cells using [125I]IL-8 radioligand
T1 sequence (P25025 whole entry): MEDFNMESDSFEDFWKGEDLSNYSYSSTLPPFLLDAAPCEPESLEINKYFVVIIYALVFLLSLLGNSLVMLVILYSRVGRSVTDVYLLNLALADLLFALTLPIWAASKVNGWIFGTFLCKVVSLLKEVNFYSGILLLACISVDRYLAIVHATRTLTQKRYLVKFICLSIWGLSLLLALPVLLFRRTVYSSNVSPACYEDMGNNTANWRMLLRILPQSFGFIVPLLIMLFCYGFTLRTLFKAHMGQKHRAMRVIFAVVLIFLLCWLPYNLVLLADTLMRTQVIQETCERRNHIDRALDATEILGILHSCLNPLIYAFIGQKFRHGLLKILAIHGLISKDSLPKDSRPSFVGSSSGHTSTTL
Procedure, shortened: (§1)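 Membranes from CHO cells stably expressing CXCR1 or CXCR2; competition against radiolabeled human recombinant [125I]IL-8; IC50 given as mean ± SEM of three individual experiments.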

Homo sapiens = species: Homo sapiens; test: Compound was evaluated for GROalpha-mediated calcium mobilization in human polymorphonuclear neutrophils(PMNs); format: functional
Procedure, shortened: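 Human neutrophils stimulated with GROα, the CXCR2-selective ligand; calcium mobilization measured; mean ± SEM of at least three separate determinations.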

[2] = target: T2, C-X-C chemokine receptor type 1 (Homo sapiens, UniProt P25024); test: Inhibition of binding of IL-8 to membranes of cloned CXC chemokine receptor 1 expressed in CHO Cells using [125I]IL-8 radioligand; procedure, shortened: as §1
T2 sequence (P25024 whole entry): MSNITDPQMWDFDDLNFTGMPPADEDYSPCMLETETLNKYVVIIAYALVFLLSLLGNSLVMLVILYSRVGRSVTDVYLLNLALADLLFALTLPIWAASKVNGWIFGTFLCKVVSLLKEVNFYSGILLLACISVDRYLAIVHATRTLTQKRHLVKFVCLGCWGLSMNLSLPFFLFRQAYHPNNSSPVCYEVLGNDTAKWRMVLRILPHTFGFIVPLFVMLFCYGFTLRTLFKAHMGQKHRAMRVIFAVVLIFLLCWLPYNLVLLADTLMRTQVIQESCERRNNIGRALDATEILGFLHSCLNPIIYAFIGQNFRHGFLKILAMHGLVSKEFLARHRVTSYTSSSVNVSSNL

Oryctolagus cuniculus [3] = test: Compound was evaluated for inhibition of topical model of delayed type hypersensitivity (DTH) at a dose of 1000 ug in rabbits; format: functional
Procedure, shortened: (§2)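 Rabbits sensitized by complete Freund's adjuvant injected in the nape of the neck; challenged intradermally 5 weeks later with tuberculin (10 units PPD). Compound in methanol (50 µL) or methanol vehicle applied topically to PPD sites 5 min after challenge and reapplied 4 h later. Skin-fold thickness at challenge site measured 48 h after challenge; % inhibition versus vehicle.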

Oryctolagus cuniculus [4] = test: Compound was evaluated for inhibition of topical model of delayed type hypersensitivity (DTH) at a dose of 62.5 ug in rabbits; format: functional; procedure, shortened: as §2
Oryctolagus cuniculus [5] = test: Compound was evaluated for inhibition of topical model of delayed type hypersensitivity (DTH) at a dose of 500 ug in rabbits; format: functional
Procedure, shortened: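 Rabbits sensitized by complete Freund's adjuvant injection in the nape of the neck, then challenged intradermally 5 weeks later with tuberculin (10 units PPD). At 5 min post-challenge, compound in methanol (50 µL) or methanol vehicle was applied topically to PPD sites and reapplied 4 h later. Skin-fold thickness at the challenge site was read 48 h after PPD; % inhibition reported.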

Row | Structure (SMILES) | IC50 [1] | IC50 (Homo sapiens) | IC50 [2] | Inhibition (Oryctolagus cuniculus [3]) | Inhibition (Oryctolagus cuniculus [4]) | Inhibition (Oryctolagus cuniculus [5])
1 | O=C(Nc1ccccc1)Nc1ccc([N+](=O)[O-])cc1O | 320 nM | 339 nM | 18200 nM |  |  | 
2 | N#Cc1ccc(NC(=O)Nc2ccccc2Br)c(O)c1Cl | 22 nM | 2.6 nM | 4200 nM |  |  | 
3 | N#Cc1ccc(NC(=O)Nc2ccccc2)c(O)c1 | 200 nM | 120 nM | 21000 nM | 21% |  | 
4 | N#Cc1c(Cl)ccc(NC(=O)Nc2ccccc2Br)c1O | 57 nM | 7.5 nM | 11100 nM |  | 3% | 
5 | O=C(Nc1ccccc1)Nc1cccc([N+](=O)[O-])c1O | 860 nM | 511 nM | 33200 nM |  |  | 
6 | N#Cc1ccc(NC(=O)Nc2ccccc2Br)c(O)c1Br | 6 nM | 0.79 nM | 2600 nM |  |  | 33%
7 | O=C(Nc1ccccc1)Nc1cc([N+](=O)[O-])ccc1O | 10900 nM | 13800 nM | 46200 nM |  |  | 
8 | N#Cc1ccc(NC(=O)Nc2ccccc2Br)c(O)c1 | 25 nM | 53 nM | 15100 nM |  |  | 31%
